Assay results reported in ChEMBL document CHEMBL1126127, “Nonprostanoid prostacyclin mimetics. 2. 4,5-Diphenyloxazole derivatives” (J Med Chem, 1992).

experiment: Inhibition of ADP-induced human platelet aggregation.; format: functional
In short: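 ADP-induced aggregation of human platelets measured in platelet-rich plasma by aggregometry. Protocol follows earlier reports. IC50 values come from a single experiment or from the mean of duplicates.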

Point of comparison: COc1c(CCc2nc(-c3ccccc3)c(-c3ccccc3)o2)cccc1OCC(=O)O, IC50 1.4 µM. Against it:
- O=C(O)COc1ccc(CCc2nc(-c3ccccc3)c(-c3ccccc3)o2)cc1 — 6.4-fold higher, 9 µM
- O=C(O)CCCOc1ccc(/C=C/c2nc(-c3ccccc3)c(-c3ccccc3)o2)cc1 — higher, > 75 µM
- O=C(O)CCCCCCCCCc1nc(-c2ccccc2)c(-c2ccccc2)o1 — higher, > 80 µM
- O=C(O)COc1ccccc1/C=C/c1nc(-c2ccccc2)c(-c2ccccc2)o1 — higher, > 80 µM
- O=C(O)CCCCCCCOc1nc(-c2ccccc2)c(-c2ccccc2)n1-c1ccccc1 [OCTIMIBATE] — within 1.5-fold, 1.02 µM
- O=C(O)CCCOc1cccc(Cc2nc(-c3ccccc3)c(-c3ccccc3)o2)c1 — higher, > 76 µM
- O=C(O)CCCCCCc1nc(-c2ccccc2)c(-c2ccccc2)o1 — higher, > 91 µM
- O=C(O)COc1ccc(/C=C/c2nc(-c3ccccc3)c(-c3ccccc3)o2)cc1 — 7.1-fold higher, 10 µM
- c1ccc(-c2nc(CCc3cccc(OCC4N=NN=N4)c3)oc2-c2ccccc2)cc1 — within 1.5-fold, 1.5 µM
- CC#CCC(C)[C@H](O)/C=C/[C@@H]1[C@H]2C/C(=C/CCCC(=O)O)C[C@H]2C[C@H]1O (stereo partly drawn) [ILOPROST] — within 1.5-fold, 2 µM
- O=C(O)COc1cccc(C#Cc2nc(-c3ccccc3)c(-c3ccccc3)o2)c1 — 43-fold higher, 60 µM
- O=C(O)CCc1cccc(OCc2nc(-c3ccccc3)c(-c3ccccc3)o2)c1 — higher, > 80 µM
- O=C(O)COc1cccc(OCc2nc(-c3ccccc3)c(-c3ccccc3)o2)c1 — within 1.5-fold, 1.2 µM
- O=C(O)CCCCOc1cccc(-c2nc(-c3ccccc3)c(-c3ccccc3)o2)c1 — 3.3-fold higher, 4.6 µM
- COc1c(/C=C/c2nc(-c3ccccc3)c(-c3ccccc3)o2)cccc1OCC(=O)O — 2.8-fold lower, 0.5 µM
- COc1ccc(/C=C/c2nc(-c3ccccc3)c(-c3ccccc3)o2)cc1OCC(=O)O — higher, > 75 µM
- COc1ccc(OCC(=O)O)cc1/C=C/c1nc(-c2ccccc2)c(-c2ccccc2)o1 — higher, > 75 µM
- O=C(O)COc1cccc(CSc2nc(-c3ccccc3)c(-c3ccccc3)o2)c1 — 6.9-fold higher, 9.6 µM
- O=C(O)COc1ccccc1CCc1nc(-c2ccccc2)c(-c2ccccc2)o1 — higher, > 80 µM
- O=C(O)COc1cccc(-c2nc(-c3ccccc3)c(-c3ccccc3)o2)c1 — higher, > 84 µM
- O=C(O)c1ccc(OCCCc2nc(-c3ccccc3)c(-c3ccccc3)o2)cc1 — 29-fold higher, 40 µM
- O=C(O)CCc1cccc(CCc2nc(-c3ccccc3)c(-c3ccccc3)o2)c1 — 11-fold higher, 16 µM
- O=C(O)CCCOc1ccccc1-c1nc(-c2ccccc2)c(-c2ccccc2)o1 — higher, > 80 µM
- O=C(O)CCCOc1ccccc1/C=C/c1nc(-c2ccccc2)c(-c2ccccc2)o1 — higher, > 75 µM
- O=C(O)c1cccc(OCCCCc2nc(-c3ccccc3)c(-c3ccccc3)o2)c1 — higher, > 77 µM
- CC(Oc1cccc(CCc2nc(-c3ccccc3)c(-c3ccccc3)o2)c1)C(=O)O (stereo not drawn) — 2.9-fold higher, 4 µM
- O=C(O)CCCCOc1ccccc1-c1nc(-c2ccccc2)c(-c2ccccc2)o1 — higher, > 77 µM
- O=C(O)COc1cccc(Cc2nc(-c3ccccc3)c(-c3ccccc3)o2)c1 — higher, > 82 µM
- COc1ccc(OCC(=O)O)cc1CCc1nc(-c2ccccc2)c(-c2ccccc2)o1 — higher, > 75 µM
- O=C(O)COc1cccc(/C=C\c2nc(-c3ccccc3)c(-c3ccccc3)o2)c1 — 7.8-fold lower, 0.18 µM
- O=C(O)c1cccc(OCCCc2nc(-c3ccccc3)c(-c3ccccc3)o2)c1 — higher, > 80 µM
- O=C(O)CCCOc1ccc(Cc2nc(-c3ccccc3)c(-c3ccccc3)o2)cc1 — higher, > 76 µM
- O=C(O)COc1cccc(/C=C/c2nc(-c3ccccc3)c(-c3ccccc3)o2)c1 — 9.3-fold higher, 13 µM
- O=C(O)CCCCOc1ccccc1Cc1nc(-c2ccccc2)c(-c2ccccc2)o1 — higher, > 74 µM
- O=C(O)CCCCOc1ccc(-c2nc(-c3ccccc3)c(-c3ccccc3)o2)cc1 — higher, > 77 µM
- O=C(O)CCCCCCCCc1nc(-c2ccccc2)c(-c2ccccc2)o1 — 1.8-fold higher, 2.5 µM
- CC(C)(Oc1cccc(CCc2nc(-c3ccccc3)c(-c3ccccc3)o2)c1)C(=O)O — higher, > 75 µM
- O=C(O)CCCCCCCc1nc(-c2ccccc2)c(-c2ccccc2)o1 — higher, > 88 µM
- O=C(O)CCCCc1nc(-c2ccccc2)c(-c2ccccc2)o1 — higher, > 100 µM
- O=C(O)C(CCCCCCCc1nc(-c2ccccc2)c(-c2ccccc2)o1)C(=O)O — higher, > 76 µM
- O=C(O)CCCOc1cccc(/C=C/c2nc(-c3ccccc3)c(-c3ccccc3)o2)c1 — higher, > 75 µM
- CCCCC[C@H](O)/C=C/[C@@H]1[C@H]2C/C(=C/CCCC(=O)O)O[C@H]2C[C@H]1O [EPOPROSTENOL] — 5.7-fold higher, 8 µM
- O=C(O)CCCOc1ccc(-c2nc(-c3ccccc3)c(-c3ccccc3)o2)cc1 — higher, > 80 µM
- O=C(O)c1ccc(OCCCCc2nc(-c3ccccc3)c(-c3ccccc3)o2)cc1 — higher, > 77 µM
- O=C(O)CCCOc1cccc(-c2nc(-c3ccccc3)c(-c3ccccc3)o2)c1 — 57-fold higher, 80 µM
- O=C(O)CCCOc1ccccc1CCc1nc(-c2ccccc2)c(-c2ccccc2)o1 — higher, > 75 µM
- O=C(O)CCCc1nc(-c2ccccc2)c(-c2ccccc2)o1 — higher, > 104 µM
- COc1ccc(CCc2nc(-c3ccccc3)c(-c3ccccc3)o2)cc1OCC(=O)O — higher, > 75 µM
- O=C(O)CCc1nc(-c2ccccc2)c(-c2ccccc2)o1 [OXAPROZIN] — higher, > 100 µM
- O=C(O)/C=C/c1cccc(CCc2nc(-c3ccccc3)c(-c3ccccc3)o2)c1 — 2.1-fold lower, 0.66 µM
- O=C(O)/C=C/c1cccc(OCc2nc(-c3ccccc3)c(-c3ccccc3)o2)c1 — 10-fold higher, 14 µM
- O=C(O)COc1ccc(Cc2nc(-c3ccccc3)c(-c3ccccc3)o2)cc1 — higher, > 82 µM
